A selection: hits, their analogues and other compounds. The true share with any hit is near 3.3%.
SIAE primary: human SIAE inhibitors, primary screen, biochemical, fluorescence polarization, FP-Rh probe, 1536-well HTS. SIAE FP-Rh probe binding. Sialate O-acetylesterase (Homo sapiens), Q9HAT2. inhibition, % at 9.66 µM. 370,000 tested, 0.69% active;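 active = inhibition above a cutoff: mean of compounds within the control limits plus 3 SD of those, cut at about 17% in these data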
Target sequence (Q9HAT2 whole entry, looked up): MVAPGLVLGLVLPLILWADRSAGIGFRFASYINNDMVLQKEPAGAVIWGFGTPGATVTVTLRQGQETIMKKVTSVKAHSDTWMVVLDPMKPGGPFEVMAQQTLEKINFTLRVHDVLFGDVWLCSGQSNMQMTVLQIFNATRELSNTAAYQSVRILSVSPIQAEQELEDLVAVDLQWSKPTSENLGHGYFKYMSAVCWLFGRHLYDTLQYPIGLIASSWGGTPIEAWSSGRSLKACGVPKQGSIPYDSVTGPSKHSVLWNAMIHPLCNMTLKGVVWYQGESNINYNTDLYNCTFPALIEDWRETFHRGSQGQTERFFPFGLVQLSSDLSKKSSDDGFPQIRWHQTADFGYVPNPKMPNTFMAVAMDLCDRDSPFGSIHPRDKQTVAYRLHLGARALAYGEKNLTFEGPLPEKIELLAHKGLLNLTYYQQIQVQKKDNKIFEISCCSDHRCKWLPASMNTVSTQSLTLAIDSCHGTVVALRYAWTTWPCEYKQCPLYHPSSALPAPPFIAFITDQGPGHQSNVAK
mABHD4 FP: ABHD4 inhibitors, primary screen, biochemical, fluorescence polarization, mouse; (Lyso)-N-acylphosphatidylethanolamine lipase (Mus musculus), Q8VD66; purified mABHD4, FP-Rh probe fluorescence polarization; inhibition, % at 8.92 µM; 370,000 tested, 0.54% active; AID 720543, 2013;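 active = inhibition exceeding the mean over every tested compound plus 3 SD, cut at about 30% in these data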
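System: mouse ABHD4 enzyme, wild type / Medium: HEPES pH 7.0, NaCl, Pluronic buffer / Reagent: FP-Rh activity-based fluorescent probe / Control set: S159A mutant high control, sample median low control / Detection: fluorescence polarization with parallel and perpendicular emission, 525/598 nm / Schedule: 45 min + 60 min at 25 °C / Compound dosing: 8.92 µM, single dose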
PRMT1 FP inh: PRMT1 methyltransferase inhibitors, primary screen, biochemical, fluorescence polarization; 370,000 tested, 1.3% active; recombinant PRMT1, activity-based probe fluorescence polarization; inhibition, % at 2.79 µM;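 active = inhibition above about 21% made by adding two undisclosed values, limit read from the data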
rCAG RNA binder: binders of r(CAG) RNA repeats, primary screen, biochemical, fluorescence; inhibition, % at 3 µM; 370,000 tested, 1.3% active; r(CAG) RNA repeat, TO-PRO-1 dye displacement fluorescence;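 active = inhibition above the plate cutoff, the mean of all test compounds on that plate plus 3 SD, cut at about 35% in these data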;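 also: higher means more dye released from RNA so lower well fluorescence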
TCR-CD3 inh: inhibitors of human TCR-CD3 interaction, primary screen, biochemical, fluorescence, TAMRA-labeled TCR probe; T-cell receptor (TCR); inhibition, % at 9.4 µM; 360,000 tested, 0.37% active; in the data active = inhibition above about 19%;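 also: recombinant mutant TCR 2C K166C tagged with TAMRA read by polarization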
mABHD4 conf: ABHD4 inhibitors, retest, confirmation, biochemical, fluorescence polarization, mouse. inhibition, % at 8.92 µM. shares compounds with mABHD4 FP. purified mABHD4, FP-Rh probe fluorescence polarization. 1,800 tested, 55% active. AID 720658, 2013;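 active = mean inhibition across replicates above the hit cutoff set in the primary screen, cut at about 30% in these data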
Of the large screens only hits and unclear results are named; the others gave an inactive call (follow-up assays come after a bar, where shown).

CCCCCCCCCCOC(=O)Cn1c(COc2ccccc2)[n+](C)c2ccccc21	mABHD4 FP 30 | mABHD4 conf 33
COc1cc(-c2c(C(=O)c3ccccc3)[nH]c(N)c2C(N)=O)ccc1O	none (no result: rCAG RNA binder, TCR-CD3 inh)
CCCCCCCCCCOC(=O)Cn1c(COc2ccc(Cl)cc2)[n+](C)c2ccccc21	mABHD4 FP 35 | mABHD4 conf 55
COC(=O)C1=C(C)N(Cc2cccc(C(F)(F)F)c2)C(=NCc2ccc(C(F)(F)F)cc2)NC1c1ccc(F)cc1 (stereo unspecified)	mABHD4 FP 35 | mABHD4 conf 44
Fc1cccc(Cl)c1CNc1ccc(N2CCCC2)cc1	mABHD4 FP 32 | mABHD4 conf 49
COc1ccc([C@@H]2CC=C(C(=O)O)[C@H](c3ccccc3F)N2S(=O)(=O)c2ccc(C)cc2)cc1OC	none
COc1ccc(N/N=C(/N=Nc2nc(C)cc(=O)[nH]2)c2ccccc2)cc1	mABHD4 FP 40 | mABHD4 conf 42
O=C(OCc1ccccc1)C1CCCN1C(=O)c1cccs1 (stereo unspecified)	none
O=C(C1CCCCC1)N1CCN(c2ccccc2F)CC1	mABHD4 FP 45 | mABHD4 conf inactive
Cc1c(C(=O)O)cccc1-n1c(C)cc(/C=N/Nc2ccc([N+](=O)[O-])cn2)c1C	mABHD4 FP 30 | mABHD4 conf 48
NC(=O)C1CCN(c2nc(-c3ccc(Br)cc3)cs2)CC1	none
O=C(CCC(=O)N1CCN(C2c3ccccc3-c3ccccc32)CC1)Nc1nnc(C(F)(F)F)s1	none (no result: TCR-CD3 inh)
O=C(N/N=C/c1ccc(O)c(O)c1)NC12CC3CC(CC(C3)C1)C2	mABHD4 FP 33 | mABHD4 conf 31
Cc1ccc(C)c(OCCC(=O)OCC(=O)N2c3ccccc3NC(=O)C2(C)C)c1	none
COC(=O)C1=C(C)N(Cc2ccc(C(F)(F)F)cc2)C(=NCc2ccc(C(F)(F)F)cc2)NC1c1ccccc1 (stereo unspecified)	none
O=C1c2cccc(Cl)c2C(=O)c2c1cccc2N1CCCC1	mABHD4 FP 66 | mABHD4 conf 85
CCCN1CCS(=O)(=O)N(Cc2cn(Cc3ccccc3)nn2)C(C(=O)OC)C1 (stereo unspecified)	none (no result: TCR-CD3 inh)
CCCC(=O)C1=C(N(C)c2ccccc2)CC(C)(C)CC1=O	none
COC/C=C/C1=CC2=CC(=O)C(C)(OC(=O)c3cnc4ccccc4n3)C(=O)C2=CN1Cc1ccccc1 (stereo unspecified)	mABHD4 FP 34 | mABHD4 conf inactive
CCN(CC)C(=O)Cn1cc(S(=O)(=O)CC(=O)Nc2ccccc2C)c2ccccc21	none
O=[N+]([O-])c1cc(C(F)(F)F)cc([N+](=O)[O-])c1NN=C1CCCCC1	mABHD4 FP 37 | mABHD4 conf inactive
O=C1C=C(Nc2ccc(O)cc2)CC(c2ccco2)C1 (stereo unspecified)	mABHD4 FP 43.9 | mABHD4 conf inactive
Cc1nc2c3ccccc3nc(NNC(=O)CCC(=O)NC3CCCC3)n2n1	none
COc1ccccc1N1CCN(S(=O)(=O)c2ccc3c(c2)CCC(=O)N3)CC1	none (no result: TCR-CD3 inh)
O=C1Cc2cc(S(=O)(=O)NCc3ccc(F)cc3)ccc2N1	none
O=c1c(-c2ccc([N+](=O)[O-])cc2)coc2c(O)c(O)ccc12	mABHD4 FP 42, PRMT1 FP inh 38 | mABHD4 conf inactive
Nc1nc(-c2ccccc2)c(N=Nc2ccccc2Cl)s1	mABHD4 FP 46.3 | mABHD4 conf 75.7
CCCCNc1c(-c2ccc(OC)c(SC3CCCCC3)c2)nc2cc(C)ccn12	mABHD4 FP 30 | mABHD4 conf 37
O=C(O)c1ccc(S(=O)(=O)c2ccc3c(c2)C(=O)N(c2ccc(O)cc2)C3=O)cc1	mABHD4 FP 92 | mABHD4 conf inactive
COC(=O)[C@]12C[C@H](CC(=O)N3CCCCC3)C(=O)N(Cc3ccco3)C1=C[C@H](COCc1ccccc1)O[C@@H]2C	none (no result: TCR-CD3 inh)
O=c1c2ccccc2[nH]c2ccc(O)cc12	mABHD4 FP 41 | mABHD4 conf inactive
CC1Cc2nc(SCC(=O)c3ccccc3)n(Cc3ccccc3)c(=O)c2S1 (stereo unspecified)	none
O=C(CCNS(=O)(=O)c1ccccc1C(F)(F)F)NNC(=O)C1COc2ccccc2O1 (stereo unspecified)	mABHD4 FP 42 | mABHD4 conf inactive
Oc1ccc(N2CCN(Cc3c(-c4ccccc4)nc4ccccn34)CC2)cc1	mABHD4 FP 31, PRMT1 FP inh 22 | mABHD4 conf inactive
COC(=O)C1=C(C)N(Cc2cccc(C(F)(F)F)c2)C(=NCc2ccc(OC)cc2)NC1c1cccc(C(F)(F)F)c1 (stereo unspecified)	mABHD4 FP 31 | mABHD4 conf 41

From PubChem BioAssay
